# Active and inactive are the calls of the source. No cut-off for these calls is given here.
# Assays:
# [1] = molecular target: T1, Amyloid-beta precursor protein (Homo sapiens, UniProt P05067); test: Inhibition of amyloid beta (1 to 42) (unknown origin) assessed as fibril formation at 10 uM incubated with agitation for 1 min every hr measured over 80 hrs by thioflavin-T assay relative to control; set-up: scale not given: the % may be the effect or the level left
# [2] = molecular target: T1, Amyloid-beta precursor protein; test: Inhibition of amyloid beta (1 to 42) fibrillization (unknown origin) incubated with agitation for 1 min every hr measured over 80 hrs by thioflavin-T assay
# [3] = molecular target: T1, Amyloid-beta precursor protein; test: Inhibition of amyloid beta (1 to 42) fibrillization (unknown origin) at 12.5 to 25 uM incubated with agitation for 1 min every hr measured over 80 hrs by transmission electron microscopy
# Outline: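 End-point Aβ(1–42) products after 80 h ThT incubation (50 µM peptide, 37 °C) with 12.5 or 25 µM compound were applied to Formvar carbon-coated copper grids for 5 min. Grids were water-washed and stained with 2% uranyl acetate. Imaging was by TEM at 120 kV.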
# [4] = molecular target: T1, Amyloid-beta precursor protein; test: Inhibition of amyloid beta (1 to 42) (unknown origin) assessed as fibril formation up to 100 uM incubated with agitation for 1 min every hr measured over 80 hrs by thioflavin-T assay
# Outline: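 Synthetic Aβ(1–42) was dissolved in DMSO and diluted to 50 µM in 20 mM phosphate buffer, pH 7.4 (1.5% final DMSO), with 5 µM ThT. Compound was added at 0.01–100 µM and samples were held at 37 °C, agitated 1 min hourly. Fluorescence (ex 442, em 485 nm) was read over 80 h. Background-subtracted 80 h signal was normalized to Aβ alone and fit to Y=100/(1+10^(X−LogIC50)). Triplicate, SEM.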
# [5] = molecular target: T1, Amyloid-beta precursor protein; test: Inhibition of amyloid beta (1 to 42) (unknown origin) assessed as fibril formation at 3.1 uM incubated with agitation for 1 min every hr measured over 80 hrs by thioflavin-T assay relative to control; set-up: scale not given: the % may be the effect or the level left
# Outline: (§1)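 Synthetic Aβ(1–42) taken up in DMSO, diluted to 50 μM in 20 mM PB pH 7.4 (final DMSO 1.5%) with 5 μM ThT, compound 0.01–100 μM. Incubated at 37 °C with 1 min agitation hourly for 80 h. ThT read at ex 442/em 485 nm. The 80 h signal, buffer-subtracted, normalized to Aβ alone. Independent triplicates, SEM; IC50 fitted to Y=100/(1+10^(X−LogIC50)).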
# [6] = molecular target: T1, Amyloid-beta precursor protein; test: Inhibition of amyloid beta (1 to 42) (unknown origin) assessed as fibril formation at 25 uM incubated with agitation for 1 min every hr measured over 80 hrs by thioflavin-T assay relative to control; set-up: scale not given: the % may be the effect or the level left; outline: as §1
# [7] = molecular target: T1, Amyloid-beta precursor protein; test: Inhibition of amyloid beta (1 to 42) (unknown origin) assessed as fibril formation at 100 uM incubated with agitation for 1 min every hr measured over 80 hrs by thioflavin-T assay relative to control; set-up: scale not given: the % may be the effect or the level left; outline: as §1
# [8] = molecular target: T1, Amyloid-beta precursor protein; test: Disaggregation of amyloid beta (1 to 42 residues) (unknown origin) preformed fibrils incubated with agitation for 1 min every hr measured over 80 hrs by thioflavin-T assay
# Outline: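 Preformed Aβ(1–42) fibrils (25 μM; peptide in DMSO diluted into 20 mM PB pH 7.4, shaken at least 4 days) mixed with compound at 0–100 μM and 5 μM ThT. Incubated at 37 °C with 1 min agitation hourly. Fluorescence read at ex 442/em 485 nm, buffer background subtracted. Final signal normalized to fibrils alone; triplicate; IC50 fitted to Y=100/(1+10^(X−LogIC50)).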
# [9] = molecular target: T1, Amyloid-beta precursor protein; test: Disaggregation of amyloid beta (1 to 42 residues) (unknown origin) preformed fibrils up to 100 uM measured immediately by Western blot analysis
# Outline: (§2)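 Preformed Aβ(1–42) fibrils incubated with compound at 0, 25, 50 or 100 μM for 0 or 14 days. Samples (20 μL plus SDS sample buffer) run on native 13% Tris-tricine gel without SDS, transferred to nitrocellulose at 250 mA for 75 min at 4 °C, blocked in 5% milk, probed with 4G8 and 6E10 plus anti-mouse IgG, ECL detection.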
# [10] = molecular target: T1, Amyloid-beta precursor protein; test: Disaggregation of amyloid beta (1 to 42 residues) (unknown origin) preformed fibrils up to 100 uM measured on day 14 by Western blot analysis; outline: as §2
# [11] = molecular target: T1, Amyloid-beta precursor protein; test: Disaggregation of amyloid beta (1 to 42 residues) (unknown origin) preformed fibrils at 100 uM measured immediately by transmission electron microscopy
# Outline: (§3)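 Aβ(1–42) made by Fmoc solid-phase synthesis and HPLC-purified. Fibrils preformed by dissolving 0.1 mg peptide in DMSO, diluting in 20 mM PB pH 7.4, and shaking for at least 4 days. Fibrils mixed with compound (100 μM), sampled at time 0 or after 14 days, placed on carbon-coated grids, stained with 2% uranyl acetate and imaged by TEM at 120 kV.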
# [12] = molecular target: T1, Amyloid-beta precursor protein; test: Disaggregation of amyloid beta (1 to 42 residues) (unknown origin) preformed fibrils at 100 uM measured on day 14 by transmission electron microscopy; outline: as §3
# SH-SY5Y [13] = test: Neuroprotective activity against amyloid beta (1 to 42 residues) induced cytotoxicity in human SH-SY5Y cells assessed as protection against amyloid beta (1 to 42 residues) induced decrease in cell viability at 0.01 uM after 24 hrs by LDH assay relative to control; type: functional
# Outline: (§4)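 SH-SY5Y cells (DMEM/F12, 5% FBS, 37 °C, 5% CO2) were seeded at 10,000 cells/well for 24 h, then switched to serum-free medium. Cells received 10 µL end-point Aβ(1–42) ThT-assay product (peptide co-incubated with compound) for 24 h. Cleared medium was incubated with LDH substrate 30 min at room temperature, dark, and read at 490 nm. Cell-free background was subtracted; 2% Triton X-100 lysis set 100% cytotoxicity. Triplicate.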
# SH-SY5Y [14] = test: Neuroprotective activity against amyloid beta (1 to 42 residues) induced cytotoxicity in human SH-SY5Y cells assessed as protection against amyloid beta (1 to 42 residues) induced decrease in cell viability at 25 uM after 24 hrs by LDH assay relative to control; type: functional; outline: as §4
# SH-SY5Y [15] = test: Neuroprotective activity against amyloid beta (1 to 42 residues) induced cytotoxicity in human SH-SY5Y cells assessed as protection against amyloid beta (1 to 42 residues) induced decrease in cell viability after 24 hrs by LDH assay; type: functional, cell-based; outline: as §4
# SH-SY5Y [16] = test: Neuroprotective activity against preformed amyloid beta (1 to 42 residues) fibril induced cytotoxicity in human SH-SY5Y cells assessed as protection against amyloid beta (1 to 42 residues) induced cell viability at 50 uM after 24 hrs by LDH assay (reference value: 17%); type: functional
# Outline: (§5)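 Preformed fibrils: 0.1 mg Aβ(1–42) in 6 µL DMSO was diluted into 880 µL 20 mM PB pH 7.4 and shaken ≥4 days. Fibrils were then held with 0, 25, 50 or 100 µM compound. SH-SY5Y cells in serum-free medium received 10 µL sample for 24 h. LDH release was read at 490 nm, background-subtracted, and normalized to 2% Triton X-100 lysis as 100%.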
# SH-SY5Y [17] = test: Neuroprotective activity against preformed amyloid beta (1 to 42 residues) fibril induced cytotoxicity in human SH-SY5Y cells assessed as protection against amyloid beta (1 to 42 residues) induced cell viability at 100 uM after 24 hrs by LDH assay (reference value: 17%); type: functional; outline: as §5
# SH-SY5Y [18] = test: Neuroprotective activity against preformed amyloid beta (1 to 42 residues) fibril induced cytotoxicity in human SH-SY5Y cells assessed as protection against amyloid beta (1 to 42 residues) induced decrease in cell viability at 25 uM after 24 hrs by LDH assay; type: functional, cell-based; outline: as §5
# Caenorhabditis elegans [19] = test: Protection against amyloid beta aggregation-induced paralysis in Caenorhabditis elegans CL4176 assessed as survival rate of worms at 40 uL pretreated with compound at 16 degC for 20 hrs followed by raising temperature to 25 degC and measured at 26 hrs relative to control; type: functional
# Outline: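 About 130 eggs of transgenic C. elegans CL4176 (muscle myo-3p::Aβ(1–42)) were grown at 16 °C on NGM plates with E. coli OP50. Plates were pretreated with 40 µL of a 6.27 mM compound solution; nematode growth medium served as buffer control. Temperature was raised to 25 °C at L4. Unparalysed worms (~100–130 per condition) were counted every 2 h. Five trials.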
# Caenorhabditis elegans [20] = test: Protection against amyloid beta aggregation-induced paralysis in Caenorhabditis elegans CL4176 assessed as median survival time of worms at 40 uL pretreated with compound at 16 degC for 20 hrs followed by raising temperature to 25 degC (reference value: 42.2 hrs); type: functional
# T1 sequence (P05067 whole entry): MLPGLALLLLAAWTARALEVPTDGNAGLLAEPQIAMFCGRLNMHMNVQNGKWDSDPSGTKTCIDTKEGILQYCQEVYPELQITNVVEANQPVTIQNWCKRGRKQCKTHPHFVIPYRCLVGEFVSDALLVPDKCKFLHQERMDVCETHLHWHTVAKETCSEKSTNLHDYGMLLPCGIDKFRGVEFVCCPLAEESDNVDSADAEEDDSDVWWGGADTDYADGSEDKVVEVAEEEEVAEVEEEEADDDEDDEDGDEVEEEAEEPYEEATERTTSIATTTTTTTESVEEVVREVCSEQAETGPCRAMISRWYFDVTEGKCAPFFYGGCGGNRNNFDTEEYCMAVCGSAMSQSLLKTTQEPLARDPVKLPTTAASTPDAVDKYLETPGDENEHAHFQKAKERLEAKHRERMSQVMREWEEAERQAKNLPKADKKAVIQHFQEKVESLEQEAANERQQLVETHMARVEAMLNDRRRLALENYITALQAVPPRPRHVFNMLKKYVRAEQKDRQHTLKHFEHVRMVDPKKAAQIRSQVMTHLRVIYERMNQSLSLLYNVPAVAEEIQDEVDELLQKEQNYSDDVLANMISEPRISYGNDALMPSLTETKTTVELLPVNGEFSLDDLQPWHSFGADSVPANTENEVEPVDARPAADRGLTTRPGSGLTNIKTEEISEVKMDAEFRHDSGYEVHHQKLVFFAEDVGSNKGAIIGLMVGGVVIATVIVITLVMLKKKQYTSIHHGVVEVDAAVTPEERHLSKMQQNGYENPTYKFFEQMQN
compound,measurement,setting,value
O=C(/C=C/c1ccc(O)c(O)c1)NCCCNC(=O)/C=C/c1ccc(O)c(O)c1,Activity,[1],52.9%
same,IC50,[2],4.9 µM
same,inhibition,[2],Dose-dependent effect
same,inhibition,[3],Active
same,inhibition,[4],Active
same,Activity,[5],60%
same,Activity,[6],8%
same,Activity,[7],1%
same,Activity,[8],Dose-dependent effect
same,IC50,[8],4.2 µM
same,Activity,[9],inactive
same,Activity,[10],Active
same,Activity,[11],inactive
same,Activity,[12],Active
same,Activity,SH-SY5Y [13],19%
same,Activity,SH-SY5Y [14],34%
same,Activity,SH-SY5Y [15],Dose-dependent effect
same,Activity,SH-SY5Y [16],12%
same,Activity,SH-SY5Y [17],9%
same,Activity,SH-SY5Y [18],inactive
same,fold change (FC),Caenorhabditis elegans [19],2.5
same,MST,Caenorhabditis elegans [20],27.3 h
O=C(/C=C/c1ccc(O)c(O)c1)NCCCCc1cn(Cc2ccc(-c3ccc(Cn4cc(CCCCNC(=O)/C=C/c5ccc(O)c(O)c5)nn4)cc3)cc2)nn1,Activity,[1],61.8%
C#CCCCCNC(=O)/C=C/c1ccc(O)c(O)c1,Activity,[1],67.6%
O=C(/C=C/c1ccc(O)c(O)c1)NCc1cn(Cc2ccc(Cn3cc(CNC(=O)/C=C/c4ccc(O)c(O)c4)nn3)cc2)nn1,Activity,[1],76.5%
C#CCNC(=O)[C@@H](Cc1ccc(O)c(O)c1)OC(=O)/C=C/c1ccc(O)c(O)c1,Activity,[1],107%
O=C(/C=C/c1ccc(O)c(O)c1)O[C@H](Cc1ccc(O)c(O)c1)C(=O)O,Activity,[1],79.1%
O=C(/C=C/c1ccc(O)c(O)c1)NCCCc1cn(Cc2ccc(-c3ccc(Cn4cc(CCCNC(=O)/C=C/c5ccc(O)c(O)c5)nn4)cc3)cc2)nn1,Activity,[1],112%
COc1cc(/C=C/C(=O)CC(=O)/C=C/c2ccc(O)c(OC)c2)ccc1O [CURCUMIN],inhibition,[2],Dose-dependent effect
same,inhibition,[3],Active
same,Activity,SH-SY5Y [13],inactive
same,Activity,SH-SY5Y [14],20%
same,Activity,SH-SY5Y [15],Dose-dependent effect
same,MST,Caenorhabditis elegans [20],25.7 h
O=C(/C=C/c1ccc(O)c(O)c1)NCCOCCOCCOCCOCCOCCNC(=O)/C=C/c1ccc(O)c(O)c1,Activity,[1],67.6%
same,inhibition,[3],inactive
O=C(/C=C/c1ccc(O)c(O)c1)CC(=O)/C=C/c1ccc(O)c(O)c1,Activity,[1],11.5%
O=C(/C=C/c1ccc(O)c(O)c1)NCc1cn(Cc2ccc(-c3ccc(Cn4cc(CNC(=O)/C=C/c5ccc(O)c(O)c5)nn4)cc3)cc2)nn1,Activity,[1],88.2%
C#CCCCNC(=O)/C=C/c1ccc(O)c(O)c1,Activity,[1],135%
C#CCNC(=O)/C=C/c1ccc(O)c(O)c1,Activity,[1],79.4%
O=C(/C=C/c1ccc(O)c(O)c1)O[C@H](Cc1ccc(O)c(O)c1)C(=O)NCc1cn(Cc2ccc(-c3ccc(Cn4cc(CNC(=O)[C@@H](Cc5ccc(O)c(O)c5)OC(=O)/C=C/c5ccc(O)c(O)c5)nn4)cc3)cc2)nn1,Activity,[1],65.1%
O=C(/C=C/c1ccc(O)c(O)c1)NCCOCCOCCNC(=O)/C=C/c1ccc(O)c(O)c1,Activity,[1],64.7%
same,inhibition,[3],inactive
O=C(/C=C/c1ccc(O)c(O)c1)NCCOCCOCCOCCNC(=O)/C=C/c1ccc(O)c(O)c1,Activity,[1],79.4%
same,inhibition,[3],inactive
O=C(O)/C=C/c1ccc(O)c(O)c1 [CAFFEIC ACID],Activity,[1],91.2%
same,IC50,[2],15.6 µM
same,inhibition,[2],Dose-dependent effect
same,inhibition,[3],Active
same,Activity,SH-SY5Y [13],5%
same,Activity,SH-SY5Y [14],20%
same,Activity,SH-SY5Y [15],Dose-dependent effect
same,MST,Caenorhabditis elegans [20],26.3 h
O=C(/C=C/c1ccc(O)c(O)c1)NCCOCCOCCOCCOCCNC(=O)/C=C/c1ccc(O)c(O)c1,Activity,[1],61.8%
same,inhibition,[3],inactive
